ERb SRC1 inh – ER-beta (human) coactivator binding inhibition | Q92731 | 1.3% of 86,000 active | TR-FRET ER-beta LBD / SRC1-Cy5 peptide binding; receptor agonist-loaded with 1 µM estradiol | inhibition, % at 25.6 µM;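 active = compounds whose percent inhibition of the receptor-coactivator binding signal exceeds about 50% in the single-dose screen, limit read from the data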
Target sequence (Q92731 whole entry, looked up, the tested form may be a part): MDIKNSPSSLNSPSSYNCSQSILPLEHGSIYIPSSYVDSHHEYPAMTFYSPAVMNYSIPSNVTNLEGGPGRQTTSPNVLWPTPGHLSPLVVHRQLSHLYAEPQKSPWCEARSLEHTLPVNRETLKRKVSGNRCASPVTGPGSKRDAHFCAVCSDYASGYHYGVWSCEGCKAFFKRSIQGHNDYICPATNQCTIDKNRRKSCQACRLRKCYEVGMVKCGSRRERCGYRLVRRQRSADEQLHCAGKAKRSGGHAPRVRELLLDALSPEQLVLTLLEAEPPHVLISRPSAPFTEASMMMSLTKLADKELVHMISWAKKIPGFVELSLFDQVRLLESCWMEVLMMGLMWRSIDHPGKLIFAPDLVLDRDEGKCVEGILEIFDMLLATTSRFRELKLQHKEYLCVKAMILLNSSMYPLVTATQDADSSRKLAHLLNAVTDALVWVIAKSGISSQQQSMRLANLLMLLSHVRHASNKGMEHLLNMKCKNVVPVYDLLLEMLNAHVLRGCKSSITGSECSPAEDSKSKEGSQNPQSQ
ERa coact pot – enhances coactivator binding to human estrogen receptor alpha; P03372; TR-FRET ERalpha-LBD/SRC-Cy5 coactivator binding, 2 h; 100 = basal binding, no effect; coactivator binding (% of control), % at 25.6 µM; 1.3% of 86,000 active; AID 639; in the data active = activity above about 200%;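 also: binding measured in presence of low estradiol as agonist stimulus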
RORa activator – RORA (human) activation. 1.5% of 65,000 active. CHO-K1 Gal4-RORA LBD luciferase reporter, luminescence; percent increase over mock-subtracted basal signal. P35398. activation, % at 10 µM. AID 560;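 active = activation above the mean of all tested compounds plus 3 SD, cut at about 49% in these data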
ERa SRC1 inh – blocks coactivator binding to human estrogen receptor alpha | TR-FRET ER-alpha LBD / SRC-1 peptide, estradiol-bound | inhibition, % at 25.6 µM | 1.7% of 86,000 active | AID 629; in the data active = inhibition above about 50%
SF1 activator – activators of human nuclear receptor SF-1; activation, % at 10 µM; Q13285; CHO-K1 Gal4-SF-1 LBD luciferase reporter; % increase over DMSO SF-1-specific signal; 1.9% of 65,000 active;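 active = activation above the mean activation of all tested compounds plus 3 SD, cut at about 50% in these data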
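System: CHO-K1 cells with Gal4–hSF-1 LBD chimera plus Gal4-driven luciferase; quantity: 4,000 CHO-K1 cells per well; compound: one dose, 10 µM compound, 1% DMSO; times: 20 h compound treatment, 37 °C; measured by: SteadyLite luciferase luminescence; read-out: percent activation versus DMSO; benchmarks: DMSO and mock-transfected background; replicates: one test per compound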
Pyk2 oligo antag – Pyk2 (human) oligomerization antagonism | Q14289 | Q293 cells, Pyk2 FERM NanoBiT luminescence; hits give low values | z-score (the deposit names both 25 µM and 10 µM) | 0.83% of 99,000 active;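 active = Z-score of -3 or lower, scaled per plate to the spread of control and sample wells; inactive = z-score above -3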;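 also: negative z-score means lost luminescence so less FERM oligomerization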
Large screens that a line does not name were inactive; [ ] = remark or other dose. Compounds with a hit are over-represented: about 4.8% of the library has one in this group of screens.

Cc1cc(-c2ccc(N3C(=O)CCC3=O)c(C)c2)ccc1N1C(=O)CCC1=O	ERb SRC1 inh 62.6
CCOC(=O)c1ccc(NC(=O)CN(c2ccc(C)cc2)S(=O)(=O)c2c(C)n[nH]c2C)cc1	Pyk2 oligo antag -3.38
CC1(C)Cc2nc3sc4c(OCc5ccccc5)ncnc4c3cc2CO1	none (no result: ERb SRC1 inh, ERa coact pot, RORa activator, ERa SRC1 inh, SF1 activator)
O=C(Cn1c(=O)n(Cc2ccco2)c(=O)c2ccccc21)Nc1cccc(Cl)c1	none (no result: Pyk2 oligo antag)
Cc1cc(C)nc(-n2nc(C)cc2NC(=O)CNCc2ccccc2)n1	ERb SRC1 inh 91[fluorescence artefact?] (no result: RORa activator, SF1 activator)
CCOC(=O)C1=C(C)NC(SCC(=O)OC)=C(C#N)C1c1ccc(C(=O)OC)cc1 (configuration not stated)	none
COc1ccc2c(c1OC)C(=O)N(c1ccccn1)C2	RORa activator 52.2, SF1 activator 68.7
O=C(c1ccc(NC2=NC3CS(=O)(=O)CC3S2)cc1)N1CCN(Cc2ccccc2)CC1 (configuration not stated)	ERa SRC1 inh 93[fluorescence artefact?] (no result: RORa activator, SF1 activator, Pyk2 oligo antag)
CCOc1cccc(-c2nnc3n2N=C(c2cc(OC)ccc2OC)CS3)c1	RORa activator 61
O=C1CCCC(O)=C1C(C#Cc1ccccc1)C1=C(O)CCCC1=O	ERb SRC1 inh 52[fluorescence artefact?]
CC(=O)c1c(C)nc(-c2ccc3c(c2)OCO3)n1O	ERa coact pot 667[fluorescence artefact?]
N#Cc1cccc(NC(=O)Cn2c3[n+](c4ccc(C(F)(F)F)cc42)CCCCC3)c1	none (no result: ERb SRC1 inh, ERa coact pot, RORa activator, ERa SRC1 inh, SF1 activator)
Cn1c2c(c(=O)n(C)c1=O)C(c1ccccc1OC(F)F)C1=C(CCCC1=O)N2 (configuration not stated)	none
O=C(CCCC(=O)N1CCc2ccccc21)N1CCc2ccccc21	none
CCN(CC)c1ccc(NC(=O)c2cccnc2)cc1	none (no result: RORa activator, SF1 activator)
CCOC(=O)N1CCC(Nc2nc3ccccc3nc2NS(=O)(=O)c2ccc(Cl)cc2)CC1	SF1 activator 54
C=CCOC(=O)C1=C(C)NC(SCC(=O)Nc2ccc(C)c(Cl)c2)=C(C#N)C1c1ccco1 (configuration not stated)	ERa SRC1 inh 94[fluorescence artefact?]
COc1cc(N2CCCC2)c(OC)cc1/C=c1/sc2nc3ccccc3n2c1=O	ERb SRC1 inh 74[fluorescence artefact?], ERa SRC1 inh 97[fluorescence artefact?], SF1 activator 54 (no result: Pyk2 oligo antag)
O=S(=O)(O)c1nc2ccccc2n1Cc1ccccc1	ERb SRC1 inh 63 (no result: RORa activator, SF1 activator, Pyk2 oligo antag)
COc1ccc(N2CCN(CCNC(=O)CCS(=O)(=O)c3cccc4nsnc34)CC2)cc1	none (no result: ERb SRC1 inh, ERa coact pot, ERa SRC1 inh, Pyk2 oligo antag)
CCOC(=O)c1csc(Nc2nc3ccc(F)cc3s2)n1	none (no result: ERb SRC1 inh, ERa coact pot, ERa SRC1 inh)
CCOC(=O)c1sc(NC(=O)c2ccc(Br)o2)cc1C	RORa activator 69, SF1 activator 69
CCOC(=O)c1sc(C)c2c1NC(c1ccc(Cl)cc1)NC2=O (configuration not stated)	none (no result: ERb SRC1 inh, ERa coact pot, RORa activator, ERa SRC1 inh, SF1 activator)
CS(=O)(=O)c1nc2ccccc2n1Cc1ccccc1	none (no result: RORa activator, SF1 activator)
CCc1ccc(Cn2nnc(C(=O)Nc3ccc(OC)cc3OC)c2N)cc1	none (no result: Pyk2 oligo antag)
CCCn1c(Nc2ccccc2C)nc2ccccc21	none (no result: RORa activator, SF1 activator)
C=CCn1c(C)cc(C(=O)COc2nncc3ccccc23)c1C	RORa activator 80
Nn1cnnc1N/N=C/c1cc(Br)cc(Br)c1O	none (no result: ERb SRC1 inh, ERa coact pot, RORa activator, ERa SRC1 inh, SF1 activator)
CN(C(=O)CN1CCC(NC(=O)C2CCCCC2)CC1)C1CCCCC1	ERa coact pot 211[fluorescence artefact?]
c1ccc(Cn2c(-c3ccco3)nc3nc4ccccc4nc32)cc1	RORa activator 75, SF1 activator 82
Cc1ccc(C(C)C)c(OCC(O)CN2CC(C)OC(C)C2)c1 (configuration not stated)	ERb SRC1 inh 51[fluorescence artefact?]
COCCCNC(=O)c1c(NC(=O)c2cccs2)sc2c1CCCC2	ERa coact pot 331[fluorescence artefact?] (no result: RORa activator, SF1 activator)
COc1ccc(-c2nc(C)c(C(C)=O)n2O)cc1OC	none
CC1(C)CC(=O)C(C(C#Cc2ccccc2)C2=C(O)CC(C)(C)CC2=O)=C(O)C1	none (no result: RORa activator, SF1 activator)
COc1ccccc1NC(=O)c1c(NC(=O)c2ccco2)sc2c1CCC2	ERa SRC1 inh 70[fluorescence artefact?]
COc1ccc(-c2nnc(SCCc3ccccc3)n2N)cc1	none
CCOc1ccccc1C1C(C#N)=C(SCC(=O)OC)NC(=O)C1C(=O)OC (configuration not stated)	ERb SRC1 inh 85[fluorescence artefact?]
CCCc1cc(=O)oc2cc(OCC(=O)Nc3cc(C)on3)ccc12	ERa coact pot 820[fluorescence artefact?]
O=C(O)C(NC(=O)c1ccccc1)=C(Cl)Cl	none (no result: ERb SRC1 inh, ERa coact pot, RORa activator, ERa SRC1 inh, SF1 activator)
COc1cc(NCCCC(C)N)c2ncccc2c1 (configuration not stated)	ERb SRC1 inh 90[fluorescence artefact?], ERa SRC1 inh 70[fluorescence artefact?]
Cc1ccc2nc(NC(=O)Cn3cc4c(n3)CCCCC4)sc2c1	none (no result: ERb SRC1 inh, ERa coact pot, ERa SRC1 inh, Pyk2 oligo antag)

Source: PubChem BioAssay
